Assay results as given in ChEMBL document CHEMBL1138348, “A p-[18F]fluoroethoxyphenyl bicyclic nucleoside analogue as a potential positron emission tomography imaging agent for varicella-zoster virus thymidine kinase gene expression” (J Med Chem, 2007).
pIC50: −log10 of the molar value.

How the values were obtained:
[1] = Inhibition of Varicella zoster virus thymidine kinase; set-up: species or system Human alphaherpesvirus 3
In short: (§1)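 Purified recombinant VZV TK (7.75 ng), HSV-1 TK (226 ng) or human cytosolic TK-1 (455 ng) in 50 mM Tris-HCl pH 8.0, 2.5 mM MgCl2, 10 mM DTT, 2.5 mM ATP, 1 mg/mL BSA, 10 mM NaF, with 1 µM final [CH3-3H]dThd substrate. Incubated 30 min at 37 °C with varied compound concentrations; the reaction was linear over this time. Product bound on DE-81 filters, washed, and counted by liquid scintillation. Result reported as IC50.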

[2] = target: T1, Thymidine kinase, cytosolic (Homo sapiens, UniProt P04183); test: Inhibition of human cytosolic thymidine kinase 1; in short: as §1
T1 sequence (P04183 whole entry): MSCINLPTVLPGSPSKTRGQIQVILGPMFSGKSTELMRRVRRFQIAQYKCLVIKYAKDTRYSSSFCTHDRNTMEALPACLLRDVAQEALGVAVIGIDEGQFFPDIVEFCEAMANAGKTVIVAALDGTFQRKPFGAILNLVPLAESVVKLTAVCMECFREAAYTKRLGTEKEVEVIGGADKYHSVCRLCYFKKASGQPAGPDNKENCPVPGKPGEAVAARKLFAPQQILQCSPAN

[3] = Inhibition of HSV1 thymidine kinase; set-up: species or system Human alphaherpesvirus 1; in short: as §1

Row | pIC50 [1] | pIC50 [2] | pIC50 [3] | SMILES
1 | 6.40 | < 3.30 | < 3.30 | O=c1nc2oc(-c3ccc(O)cc3)cc2cn1[C@H]1C[C@H](O)[C@@H](CO)O1
2 | 5.82 | < 3.30 | < 3.30 | COc1ccc(-c2cc3cn([C@H]4C[C@H](O)[C@@H](CO)O4)c(=O)nc3o2)cc1
3 | 5.38 | < 3.30 | < 3.30 | O=c1nc2oc(-c3ccc(OCCF)cc3)cc2cn1[C@H]1C[C@H](O)[C@@H](CO)O1
